Assay outcomes: PubChem, Broad Institute
CFTR F508del cor: F508del CFTR correction, initial screen, CFBE line, single point; CFBE cells, YFP halide quenching; stimulated with forskolin plus potentiator P3; % fluorescence drop versus neutral controls; activity (quench increase), % at 7.58 µM; 350,000 tested, 0.36% active;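 active = mean added fluorescence quench of at least 8% versus neutral control, with both replicates also reaching 8%; inconclusive = only one of the mean or replicate conditions met; inactive = mean below 8% and not both replicates reaching 8%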;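 also: cells transiently co-express mutant CFTR-F508del with the halide-sensitive YFP; corrector assay measuring rescue of mutant channel to the surface after 24 h compound exposure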
E-selectin induc: E-selectin induction in HUVECs, primary screen, imaging, HUVEC, immunofluorescence imaging, single point; P16581; normalized: neutral wells 0, TNF-alpha wells 100; activation, % at 7.58 µM; 260,000 tested, 0.37% active;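 active = mean E-selectin-positive cell signal at least 10% of the positive control, reached in at least 60% of replicates, without over 20% cell loss; inconclusive = no rule given, readout overlaps actives, possibly toxicity-flagged; inactive = the rest, including those meeting only one limit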
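material = human umbilical vein endothelial cells (HUVEC), E-selectin induction | quantity = 3,000 cells/well | medium = EGM-2 growth medium on 0.1% gelatin-coated wells | technique = immunofluorescence imaging | read-out basis = % PE-positive cells | control set = TNF-alpha positive control, DMSO neutral control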
INS-1E GSIS act: GLuc luminescence reporter in INS-1E cells, primary screen for activators of glucose-dependent secretion of insulin | activation, % at 16.6 µM | 370,000 tested, 0.61% active | INS-1E GLuc reporter insulin secretion, 2-3 h;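 active = lowest replicate activation of at least 40%, so every replicate reaches that level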;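 also: 0% = median of neutral control wells and 100% = median of IBMX positive control wells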
ERAP1 inh: human ERAP1 aminopeptidase inhibitors, primary screen, biochemical, single point, plate reader; inhibition, % at 10.7 µM; Endoplasmic reticulum aminopeptidase 1 (Homo sapiens), Q9NZ08; recombinant ERAP1, Leu-AMC fluorescence, 60 min; 340,000 tested, 0.15% active;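 active = mean replicate inhibition of at least 30%, or all replicates individually reaching that 30% level; inactive = mean below 30% and not every replicate reaching it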;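 also: 0% = neutral control wells and 100% = L-leucinethiol positive control wells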
Target sequence (Q9NZ08 whole entry, looked up): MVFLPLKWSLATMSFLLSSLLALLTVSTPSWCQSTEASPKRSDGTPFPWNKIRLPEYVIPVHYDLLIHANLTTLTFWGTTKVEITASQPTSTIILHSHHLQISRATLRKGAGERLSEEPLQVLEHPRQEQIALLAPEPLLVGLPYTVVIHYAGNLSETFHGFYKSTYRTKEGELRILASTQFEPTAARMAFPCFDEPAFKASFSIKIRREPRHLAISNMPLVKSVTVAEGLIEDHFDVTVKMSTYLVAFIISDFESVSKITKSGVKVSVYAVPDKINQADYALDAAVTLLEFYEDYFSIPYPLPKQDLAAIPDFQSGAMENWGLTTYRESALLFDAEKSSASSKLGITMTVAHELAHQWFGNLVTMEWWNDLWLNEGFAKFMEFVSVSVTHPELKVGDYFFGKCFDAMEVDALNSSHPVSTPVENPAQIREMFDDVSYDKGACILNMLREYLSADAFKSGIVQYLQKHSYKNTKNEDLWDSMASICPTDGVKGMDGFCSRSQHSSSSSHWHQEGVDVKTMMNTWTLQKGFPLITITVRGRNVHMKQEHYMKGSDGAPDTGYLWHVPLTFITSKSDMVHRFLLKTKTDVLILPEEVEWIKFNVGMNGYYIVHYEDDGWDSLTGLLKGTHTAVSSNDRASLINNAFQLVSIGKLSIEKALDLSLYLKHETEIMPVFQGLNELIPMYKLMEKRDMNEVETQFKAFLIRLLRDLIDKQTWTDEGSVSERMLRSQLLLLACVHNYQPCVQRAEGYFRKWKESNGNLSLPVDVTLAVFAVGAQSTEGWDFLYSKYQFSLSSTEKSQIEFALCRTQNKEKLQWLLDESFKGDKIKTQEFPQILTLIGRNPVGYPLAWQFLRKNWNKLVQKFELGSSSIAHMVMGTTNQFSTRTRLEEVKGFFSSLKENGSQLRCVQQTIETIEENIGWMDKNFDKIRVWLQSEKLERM
miR122 inh: miR-122 Renilla sensor signal increase in Huh7, primary screen, miR-122 inhibitor project, cell-based, single point, plate reader; Huh7 miR-122 Renilla luciferase sensor, 48 h; neutral wells = 0, positive control = 100; activation (reporter increase), % at 12.5 µM; 340,000 tested, 0.3% active; AID 602342, 2012;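 active = mean replicate activation score at least 90 and every replicate individually at or above 90; inconclusive = only one of the two criteria met; inactive = neither criterion met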;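 also: higher luciferase means less miR-122 activity so hits act as miR-122 inhibitors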
DENV2 CPE: inhibitors of DENV2 cytopathic effect, primary screen, cell-based, plate reader, single concentration | DENV2-infected cells, cytopathic effect rescue | CPE inhibition, % at 9.99 µM | 350,000 tested, 1.7% active; in the data active = CPE inhibition above about 20%, passing the limit was not always enough; inconclusive = no clear call, values can overlap the other calls; tested in BHK-21 cells;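 also: 0% = median of neutral control wells and 100% = median of positive control wells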
* hit, by the source's call; ? = inconclusive; / = not tested or not shown; ! = not confirmed by another sample; [ ] = dose if it differs, or a comment. Rows were chosen to be rich in hits. Some 2.6% of all compounds tested hit in one or more screens of this group.

SMILES	CFTR F508del cor	E-selectin induc	INS-1E GSIS act	ERAP1 inh	miR122 inh	DENV2 CPE
C[C@@H]1CN([C@@H](C)CO)C(=O)c2cc(C#CC3CCCC3)cnc2O[C@@H]1CN(C)Cc1ccncc1	5	0	-7	-1	0[16.7 µM]	5
O=C(O)C(Cc1ccc(Cl)cc1)NS(=O)(=O)c1ccc(Cl)cc1 (stereo unspecified)	-2	0	0	-6	1	23*
C[C@@H]1CN([C@@H](C)CO)C(=O)Cc2cc(NC(=O)Nc3ccc(F)cc3)ccc2O[C@H]1CN(C)Cc1ccncc1	1	-13	-10	-2	-11[16.7 µM]	-7
CC(C)NC(=O)N(C)C[C@H]1Oc2ccc(NS(C)(=O)=O)cc2CC(=O)N(C)C[C@@H]1C	/	/	34	/	/	/
COc1ccc(NC(=O)Nc2ccc3c(c2)C(=O)N([C@H](C)CO)C[C@@H](C)[C@H](CN(C)Cc2ccc(C(F)(F)F)cc2)OCCCC[C@H](C)O3)cc1	14*	0	-30	-2	3[16.7 µM]	-5
Cc1noc(C)c1NC(=O)N(C)C[C@@H]1OCCCC[C@H](C)Oc2ccc(NS(=O)(=O)c3cccs3)cc2C(=O)N([C@@H](C)CO)C[C@H]1C	1	2	8	-1	8[16.7 µM]	22*
C[C@@H]1CCCCO[C@@H](CN(C)C(=O)Nc2cccc3ccccc23)[C@@H](C)CN([C@H](C)CO)C(=O)c2cc(NS(=O)(=O)c3cccs3)ccc2O1	1	0	11	0	5[16.7 µM]	-1
C[C@@H]1CN([C@H](C)CO)C(=O)Cc2cc(NC(=O)Nc3ccc4c(c3)OCO4)ccc2O[C@@H]1CN(C)Cc1ccc(Cl)c(Cl)c1	1	-13	2	-1	-9[16.7 µM]	-3
O=C(C[C@H]1CC[C@H]2[C@@H](COC[C@@H](O)CN2Cc2ccc(Oc3ccccc3)cc2)O1)N1CCc2ccccc2C1	0	/	-19	0	-5[16.7 µM]	13
C[C@H]1CN([C@@H](C)CO)C(=O)Cc2cc(NS(=O)(=O)c3ccccc3)ccc2O[C@@H]1CN(C)Cc1ccc(-c2ccccc2)cc1	-2	0	0	-3	-5[16.7 µM]	40*
C[C@H]1CCCCO[C@@H](CN(C)Cc2ccc3c(c2)OCO3)[C@@H](C)CN([C@@H](C)CO)C(=O)c2cc(NS(=O)(=O)c3cccs3)ccc2O1	0	/	-10	/	-7[16.7 µM]	59*!
N#C[C@H]1[C@H](c2ccccc2-c2ccccc2F)[C@@H](CO)N1C(=O)C1CC1	4	0	25	0	/	22*
NC(=S)N=Nc1c(O)[nH]c2ccc(F)cc12	1	/	-3	-1	/	1
CN(C)CCNC(=O)c1cc2c(s1)-c1ccc(Cl)cc1SC2	3	7	228*	19	/	-8
Nc1nc(N)c(N=O)c(Nc2cccc(Cl)c2)n1	1	0	41*	3	/	1
Cc1cccc(C)c1OCC(=O)NNC(=O)CCCn1c(=O)oc2ccccc21	-3	0	8	4	-8	45*
C=CCNc1nc(Cl)nc(NCc2ccco2)n1	1	/	0	-2	-1	-4
COCC(=O)Nc1ccc2c(c1)C(=O)N(C)C[C@@H](OC)[C@H](C)CN(C(=O)NC(C)C)[C@@H](C)CO2	-1	0	-3	1	5[16.7 µM]	-2
CCc1nc2ccc(C(=O)N(CC)CCN(C)C)cn2c1N(C)C(=O)c1cccc(OC)c1	0	0	1	-1	-3	26*
COc1cc(/C=C(\CC(=O)O)c2nc3ccccc3s2)cc(OC)c1O	1	/	5	8	-4	-1
C[C@@H]1CN([C@H](C)CO)C(=O)c2cc(NC(=O)Nc3ccc4c(c3)OCO4)ccc2O[C@@H](C)CCCCO[C@@H]1CN(C)C(=O)CCC(F)(F)F	-2	0	-16	1	20[16.7 µM]	-6
COc1ccc(CCNC(=O)COC(=O)Cc2c[nH]c3ccccc23)cc1OC	0	0	52*	1	-14	3
C[C@@H]1CN([C@@H](C)CO)C(=O)c2cccc(N(C)C)c2O[C@H]1CN(C)C(=O)Nc1ccccc1	1	0	2	-1	35[16.7 µM]	30*
O=C(CCN1CCN(c2ccccc2)CC1)c1ccc(Cl)cc1	2	/	11	1	15	19
COCC(=O)NC[C@@H]1[C@@H](c2ccc(-c3ccccc3)cc2)[C@@H](CO)N1C(C)=O	2	0	-2	0	0[16.7 µM]	-12
